Columns and labels:
Homo sapiens = organism: Homo sapiens; experiment: Selectivity ratio of inhibition of COX2 to inhibition of COX1
[1] = Antioxidant activity assessed as H2O2-induced hydroxyl radical scavenging activity at 100 uM after 5 mins by spectrophotometry; assay type: functional
Method in brief: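 Mixture of FeCl2 (1 mM), 1,10-phenanthroline (1 mM), phosphate buffer (0.2 M, pH 7.8), H2O2 (0.17 M) and sample (0.1 mM); reaction started with H2O2, 5 min at room temperature, absorbance at 560 nm. Ascorbic acid (0.1 mM) reference.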

[2] = tested on: Radical scavenging activity; experiment: Antioxidant activity assessed as DPPH radical scavenging activity at 100 uM after 20 mins by spectrophotometry; assay type: functional
Method in brief: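 Test solution (0.1 mM) mixed with an equal quantity of 0.1 mM DPPH in ethanol; 20 min at room temperature, then DPPH reduction read as absorbance at 517 nm. Ascorbic acid (0.1 mM) as reference.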

[3] = Antioxidant activity assessed as superoxide radical scavenging activity at 100 uM after 5 mins by NBT reduction assay; assay type: functional
Method in brief: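 Superoxide generated in Tris-HCl (100 mM, pH 7.4) with NBT (300 µM), NADH (936 µM) and sample (0.1 mM); NBT reduction read after 5 min at room temperature as absorbance at 560 nm. Ascorbic acid (0.1 mM) reference.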

[4] = target: Prostaglandin G/H synthase 1 (Homo sapiens) (UniProt P23219); experiment: Inhibition of COX1 peroxidase activity assessed as formation of TMPD at 100 uM by colorimetric analysis
Method in brief: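 COX-1 peroxidase activity: assay buffer, heme and enzyme with sample (0.1 mM); oxidized TMPD appearance monitored colorimetrically at 590 nm.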

Mus musculus [5] = experiment: Antiinflammatory activity in AKR mouse assessed as inhibition of carrageenan-induced paw edema at 0.01 mmol/kg dosed intradermally after 3.5 hrs relative to vehicle-treated control; assay type: functional
Method in brief: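 Edema induced in right hind paw of AKR mice (both sexes, pregnant females excluded, fasted during experiment) by intradermal 0.05 mL of 2% carrageenin in water; 6–10 animals per group. Paw weight increase, injected vs uninjected paw, compared with water-treated controls as percent edema inhibition; experiments in duplicate, mean of two.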

Mus musculus [6] = experiment: Toxicity in carrageenan-challenged AKR mouse up to 0.5 mmol/kg dosed intradermally; assay type: organism-based; details: in vivo, other

Chain of Prostaglandin G/H synthase 1 (Homo sapiens) (P23219 whole entry): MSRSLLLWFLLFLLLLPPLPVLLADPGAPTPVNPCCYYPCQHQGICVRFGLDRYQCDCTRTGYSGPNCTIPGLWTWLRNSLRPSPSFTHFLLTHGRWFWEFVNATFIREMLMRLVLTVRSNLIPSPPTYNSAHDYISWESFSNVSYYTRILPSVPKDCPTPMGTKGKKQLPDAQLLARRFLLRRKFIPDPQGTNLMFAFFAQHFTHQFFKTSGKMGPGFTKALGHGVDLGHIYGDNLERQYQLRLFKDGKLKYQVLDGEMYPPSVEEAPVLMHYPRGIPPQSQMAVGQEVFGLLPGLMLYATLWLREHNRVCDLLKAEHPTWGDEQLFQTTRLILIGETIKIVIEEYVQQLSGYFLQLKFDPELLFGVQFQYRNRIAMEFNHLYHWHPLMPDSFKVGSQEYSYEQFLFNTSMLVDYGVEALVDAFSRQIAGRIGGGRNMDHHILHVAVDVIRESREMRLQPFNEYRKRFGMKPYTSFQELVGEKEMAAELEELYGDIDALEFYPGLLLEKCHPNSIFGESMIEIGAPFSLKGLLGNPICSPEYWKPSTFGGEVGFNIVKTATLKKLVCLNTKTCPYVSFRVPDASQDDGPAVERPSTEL

Row | Selectivity ratio (Homo sapiens) | inhibition [4] | Compound | Activity [1] | Activity [2] | Activity [3] | inhibition in vivo at 10 µmol/kg (Mus musculus [5]) | Activity (Mus musculus [6])
1 | 1.14 | 8.85% | Cn1c2ccccc2c2cc(C3CC(c4cc(Cl)ccc4Cl)=NN3)ccc21 (stereo unspecified) | 78.6% | 91.7% | 86.3% | – | –
2 | 3.69 | 23.5% | COc1cc(OC)c(C2=NNC(c3ccc4c(c3)c3ccccc3n4C)C2)c(OC)c1 (stereo unspecified) | 74.3% | 86% | 70.4% | 54.3% | Non-toxic
3 | 2.06 | 20.1% | Cn1c2ccccc2c2cc(C3CC(c4ccccn4)=NN3)ccc21 (stereo unspecified) | 54.8% | 72% | 62.2% | – | –
4 | 0.49 | 46.2% | Cn1c2ccccc2c2cc(C3CC(c4ccc(F)cc4)=NN3)ccc21 (stereo unspecified) | 54.6% | 79.3% | 45.6% | – | –
5 | 3.66 | 24.1% | COc1ccc(C2=NNC(c3ccc4c(c3)c3ccccc3n4C)C2)cc1OC (stereo unspecified) | 69.3% | 84% | 69.4% | 60.3% | Non-toxic
6 | 1.24 | 10.2% | Cn1c2ccccc2c2cc(C3CC(c4ccc(Cl)cc4)=NN3)ccc21 (stereo unspecified) | 55% | 79.3% | 62.4% | – | –
7 | 1.3 | 14.2% | Cn1c2ccccc2c2cc(C3CC(c4ccc([N+](=O)[O-])cc4)=NN3)ccc21 (stereo unspecified) | 64.8% | 81.1% | 65.1% | – | –
8 | 0.22 | 90.8% | Cn1c2ccccc2c2cc(C3CC(c4ccc(F)c(F)c4)=NN3)ccc21 (stereo unspecified) | 63.2% | 79.8% | 69.4% | – | –
9 | 2.58 | 10.4% | Cn1c2ccccc2c2cc(C3CC(c4ccc(F)cc4F)=NN3)ccc21 (stereo unspecified) | 60.2% | 83.8% | 63.2% | – | –
10 | – | – | O=C1O[C@H]([C@@H](O)CO)C(O)=C1O | 88.3% | 91.5% | 52% | – | –
11 | 1.34 | 12.2% | Cn1c2ccccc2c2cc(C3CC(c4ccc(Cl)c(Cl)c4)=NN3)ccc21 (stereo unspecified) | 65.1% | 87.4% | 61.4% | – | –
12 | 2.16 | 10.2% | Cn1c2ccccc2c2cc(C3CC(c4ccccc4)=NN3)ccc21 (stereo unspecified) | 63.5% | 79.9% | 63.2% | – | –
13 | 1.02 | 87.4% | Cn1c2ccccc2c2cc(C3CC(c4ccc(Br)cc4)=NN3)ccc21 (stereo unspecified) | 57.5% | 80.6% | 56.2% | – | –
14 | 4.06 | 20.6% | COc1ccc(C2=NNC(c3ccc4c(c3)c3ccccc3n4C)C2)cc1 (stereo unspecified) | 58.2% | 80.8% | 56.2% | 51.4% | Non-toxic
15 | 1.68 | 24.1% | Cn1c2ccccc2c2cc(C3CC(c4ccc(Cl)cc4Cl)=NN3)ccc21 (stereo unspecified) | 69.3% | 92.1% | 81.7% | – | –
16 | 2.61 | 18.5% | Cn1c2ccccc2c2cc(C3CC(c4cccs4)=NN3)ccc21 (stereo unspecified) | 63.1% | 85.3% | 81.1% | 42.2% | Non-toxic
